From ChEMBL document CHEMBL3233005 (Bioorg Med Chem Lett, 2014)

These compounds were tested against T1, Aromatase (Homo sapiens, UniProt P11511) (assay: Inhibition of human aromatase using androstenedione as substrate assessed as remaining estrone level at 10 uM after 30 mins by LC-MS/MS analysis relative to control). Conditions: 0.5 h, read-out: Activity.
T1 sequence (P11511 whole entry): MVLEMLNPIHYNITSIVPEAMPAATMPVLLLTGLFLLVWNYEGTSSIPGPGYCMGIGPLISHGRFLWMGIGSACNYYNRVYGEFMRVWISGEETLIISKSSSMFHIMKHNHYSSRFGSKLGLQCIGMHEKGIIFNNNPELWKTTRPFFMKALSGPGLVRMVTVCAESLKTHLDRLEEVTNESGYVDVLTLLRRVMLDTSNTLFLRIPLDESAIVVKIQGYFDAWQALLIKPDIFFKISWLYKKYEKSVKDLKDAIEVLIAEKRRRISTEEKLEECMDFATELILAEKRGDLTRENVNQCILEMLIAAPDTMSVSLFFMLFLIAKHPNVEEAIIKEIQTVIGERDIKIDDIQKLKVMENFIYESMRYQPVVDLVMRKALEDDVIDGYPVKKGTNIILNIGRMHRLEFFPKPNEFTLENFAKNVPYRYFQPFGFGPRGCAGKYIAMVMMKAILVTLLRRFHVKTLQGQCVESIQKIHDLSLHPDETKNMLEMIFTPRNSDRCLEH
In short: (§1)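 cDNA-expressed human CYP19A1 supersomes at 0.05 mg/mL, with 1 µM androstenedione, 3.3 mM MgCl2 and an NADPH-generating system (glucose-6-phosphate, β-NADP+, glucose-6-phosphate dehydrogenase) in 0.1 M potassium phosphate, pH 7.4. Incubated 30 min at 37 °C, stopped with ethyl acetate plus cortisone internal standard, then liquid–liquid extraction. Estrone quantified by LC–MS/MS as % of control. Single concentration, mean of duplicates.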

SMILES	activity at 10 µM
O=C(O)c1ccc(O)c(O)c1 [PROTOCATECHUIC ACID]	83.5%
C[C@]12CCC(=O)C(O)=C1CC[C@@H]1[C@@H]2CC[C@]2(C)C(=O)CC[C@@H]12 [FORMESTANE]	5.1%
O=c1c(O)c(-c2ccc(O)c(O)c2)oc2cc(O)cc(O)c12 [QUERCETIN]	96%
O=C(O)c1ccc(O)cc1 [PARABEN]	91.8%
O=C1/C(=C/c2ccc(O)c(O)c2)Oc2cc(O)ccc21 [SULFURETIN]	99%
O=C1c2ccc(O)cc2O[C@H](c2ccc(O)cc2)[C@H]1O [GARBANZOL]	99.3%
O=Cc1ccc(O)cc1O	91.7%
O=C(/C=C/c1ccc(O)c(O)c1)c1ccc(O)cc1O [BUTEIN]	87.5%
O=C(O)c1cc(O)c(O)c(O)c1 [GALLIC ACID]	112%
O=c1c(O)c(-c2ccc(O)cc2)oc2cc(O)ccc12 [RESOKAEMPFEROL]	102%
O=C1c2c(O)cc(O)cc2O[C@H](c2ccc(O)c(O)c2)[C@H]1O [(+)-TAXIFOLIN]	90.7%
O=C1c2ccc(O)cc2O[C@H](c2ccc(O)c(O)c2)[C@H]1O (relative stereo) [FUSTIN]	110%
Oc1cccc(O)c1 [RESORCINOL]	91.8%
O=C(O)c1ccc(O)cc1O [2,4-DIHYDROXYBENZOIC ACID]	93.9%
O=c1c(O)c(-c2ccc(O)c(O)c2)oc2cc(O)ccc12 [FISETIN]	117%

Each compound was assayed against T1, Aromatase (assay: Inhibition of human aromatase using androstenedione as substrate assessed as estrone formation at 10 uM after 30 mins by LC-MS/MS analysis). Conditions: not given.
In short: as §1

SMILES	IC50
C[C@]12CCC(=O)C(O)=C1CC[C@@H]1[C@@H]2CC[C@]2(C)C(=O)CC[C@@H]12 [FORMESTANE]	470 nM

Same assay, conditions: human, 0.5 h, 10 µM

SMILES	inhibition (INH)
C[C@]12CCC(=O)C(O)=C1CC[C@@H]1[C@@H]2CC[C@]2(C)C(=O)CC[C@@H]12 [FORMESTANE]	Dose-dependent effect
